IC50 and Ratio IC50 data for 23 compounds are collected here from ChEMBL document CHEMBL4411272, “Design, synthesis and biological evaluation of AZD9291 derivatives as selective and potent EGFRL858R/T790M inhibitors” (Eur J Med Chem, 2019).

The subject of one test is NCI-H1975. The test is described as follows: Antiproliferative activity against human NCI-H1975 cells after 72 hrs by MTT assay. In kind it is functional, cell-based. The following applies: NCI-H1975, 72 h. In a few lines:
(§1)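 MTT assay; cells grown as monolayers in DMEM or RPMI1640 with 10% FBS at 37 °C, 5% CO2 for 24 h, then compound added for 72 h. MTT at 5 μg/mL for 4 h at 37 °C, formazan dissolved in DMSO, absorbance read at 492 nm with 630 nm reference. Each compound tested three times per line; IC50 from averaged determinations.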

A further test is filed under the species Homo sapiens. Nature of the test: Selectivity ratio of IC50 for wild-type EGFR (unknown origin) to IC50 for EGFR T790M/L858R double mutant (unknown origin).
A further test concerns A549. Nature of the test: Antiproliferative activity against human A549 cells after 72 hrs by MTT assay. In kind it is functional, cell-based. The following applies: A549, 72 h. In short, it runs like this:
as §1
For orientation: Tetrazolium dyes change colour on reduction, which living cells bring about.

Test [1] concerns the target Epidermal growth factor receptor (Homo sapiens, UniProt P00533, L858R/T790M). The test is described as follows: Inhibition of EGFR T790M/L858R double mutant (unknown origin) using substrate-biotin by ELISA-based mobility shift assay. On the technique in general: ELISA stands for enzyme-linked immunosorbent assay.
Another test has as its system HepG2. Nature of the test: Antiproliferative activity against human HepG2 cells after 72 hrs by MTT assay. The format is functional, cell-based. As to conditions: HepG2, 72 h. In short, it runs like this: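 MTT assay; cells grown as monolayers in DMEM or RPMI1640 with 10% FBS at 37 °C, 5% CO2 for 24 h, then compound added for 72 h. Each compound tested three times per line; IC50 from averaged determinations.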

For test [2], the target named is Epidermal growth factor receptor (Homo sapiens, UniProt P00533). The test is described as follows: Inhibition of wild-type EGFR (unknown origin) using substrate-biotin by ELISA-based mobility shift assay.
Chain of Epidermal growth factor receptor (Homo sapiens, UniProt P00533) (P00533 whole entry): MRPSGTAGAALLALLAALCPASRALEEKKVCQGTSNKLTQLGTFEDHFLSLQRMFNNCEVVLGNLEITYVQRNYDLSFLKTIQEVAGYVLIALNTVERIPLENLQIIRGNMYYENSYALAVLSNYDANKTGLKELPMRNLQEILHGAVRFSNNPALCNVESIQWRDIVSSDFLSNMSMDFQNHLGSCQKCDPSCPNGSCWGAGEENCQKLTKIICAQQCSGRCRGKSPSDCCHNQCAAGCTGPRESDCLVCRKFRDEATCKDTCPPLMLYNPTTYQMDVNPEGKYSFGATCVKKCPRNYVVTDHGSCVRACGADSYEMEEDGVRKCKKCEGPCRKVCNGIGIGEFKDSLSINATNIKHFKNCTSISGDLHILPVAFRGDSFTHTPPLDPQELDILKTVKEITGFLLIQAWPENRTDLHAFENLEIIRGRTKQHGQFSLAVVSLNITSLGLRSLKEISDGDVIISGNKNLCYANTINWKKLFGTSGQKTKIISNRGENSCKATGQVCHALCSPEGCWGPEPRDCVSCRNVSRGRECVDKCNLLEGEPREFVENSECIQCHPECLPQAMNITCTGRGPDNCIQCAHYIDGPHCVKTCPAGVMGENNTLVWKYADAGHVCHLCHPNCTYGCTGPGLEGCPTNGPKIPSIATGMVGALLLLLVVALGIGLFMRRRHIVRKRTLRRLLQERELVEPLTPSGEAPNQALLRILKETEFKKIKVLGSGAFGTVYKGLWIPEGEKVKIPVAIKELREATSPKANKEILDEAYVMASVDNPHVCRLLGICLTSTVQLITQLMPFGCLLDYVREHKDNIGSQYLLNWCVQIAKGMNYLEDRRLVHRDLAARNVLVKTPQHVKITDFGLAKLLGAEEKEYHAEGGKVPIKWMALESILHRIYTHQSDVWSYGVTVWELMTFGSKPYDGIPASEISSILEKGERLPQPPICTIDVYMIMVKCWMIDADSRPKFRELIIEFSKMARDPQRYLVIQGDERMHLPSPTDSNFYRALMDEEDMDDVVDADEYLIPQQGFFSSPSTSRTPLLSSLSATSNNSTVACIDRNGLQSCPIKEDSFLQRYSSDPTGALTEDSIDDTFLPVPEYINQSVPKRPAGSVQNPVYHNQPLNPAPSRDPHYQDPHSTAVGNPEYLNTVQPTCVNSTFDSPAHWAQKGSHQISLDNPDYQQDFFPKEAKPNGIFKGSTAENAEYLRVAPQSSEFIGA

Structures are written as SMILES. pIC50: −log10 of the molar value. Some results are limits rather than exact numbers.

Chain of Epidermal growth factor receptor (Homo sapiens, UniProt P00533, L858R/T790M) (P00533 25-1210 T790M/L858R limits assumed): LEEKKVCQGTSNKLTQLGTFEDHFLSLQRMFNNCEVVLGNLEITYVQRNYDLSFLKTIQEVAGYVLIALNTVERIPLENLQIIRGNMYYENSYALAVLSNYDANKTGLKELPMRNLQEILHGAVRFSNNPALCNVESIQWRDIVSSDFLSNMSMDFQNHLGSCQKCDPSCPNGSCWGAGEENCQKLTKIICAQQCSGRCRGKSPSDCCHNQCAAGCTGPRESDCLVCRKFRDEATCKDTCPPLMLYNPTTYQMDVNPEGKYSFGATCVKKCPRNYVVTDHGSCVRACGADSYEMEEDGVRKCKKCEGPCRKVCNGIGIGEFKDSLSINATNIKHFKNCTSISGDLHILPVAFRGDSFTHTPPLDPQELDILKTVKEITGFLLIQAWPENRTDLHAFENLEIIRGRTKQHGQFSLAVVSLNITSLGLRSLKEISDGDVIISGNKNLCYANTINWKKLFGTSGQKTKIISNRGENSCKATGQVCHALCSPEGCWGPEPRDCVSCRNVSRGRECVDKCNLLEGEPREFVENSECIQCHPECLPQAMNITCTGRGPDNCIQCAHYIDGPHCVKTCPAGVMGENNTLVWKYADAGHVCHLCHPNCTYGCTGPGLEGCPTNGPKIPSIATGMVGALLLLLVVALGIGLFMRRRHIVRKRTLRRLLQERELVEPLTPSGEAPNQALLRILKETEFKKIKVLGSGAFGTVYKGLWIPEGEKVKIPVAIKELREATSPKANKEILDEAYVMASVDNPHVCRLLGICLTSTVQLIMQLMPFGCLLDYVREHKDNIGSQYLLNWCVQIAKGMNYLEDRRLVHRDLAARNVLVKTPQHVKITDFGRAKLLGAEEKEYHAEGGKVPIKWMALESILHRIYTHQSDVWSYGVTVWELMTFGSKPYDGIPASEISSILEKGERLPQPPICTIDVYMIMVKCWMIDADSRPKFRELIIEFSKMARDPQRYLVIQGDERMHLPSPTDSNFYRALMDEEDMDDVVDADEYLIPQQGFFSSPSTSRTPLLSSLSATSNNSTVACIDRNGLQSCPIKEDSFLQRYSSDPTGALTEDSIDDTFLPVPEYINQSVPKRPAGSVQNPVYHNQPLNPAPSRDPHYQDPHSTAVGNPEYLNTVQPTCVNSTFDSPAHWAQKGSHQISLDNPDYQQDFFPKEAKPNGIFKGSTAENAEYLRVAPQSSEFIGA

Turning to `COc1cc(N(C)CCN(C)C)c(NC(=O)/C=C\C(C)C)cc1Nc1ncc(C#N)c(-c2cn(C)c3ccc(F)cc23)n1`, the pIC50 (as a rule, −log10 of the IC50, conventionally taken in molar units) in the test on NCI-H1975 is 5.95; in the test with A549, 6.73; in test [1], 6.44; in the test with HepG2 it was 5.55; in test [2] it was 6.38. Also, the Ratio IC50 in the test filed under Homo sapiens was 1.2.

`CC/C=C\C(=O)Nc1cc(Nc2nc(C)cc(-c3cn(C)c4ccccc34)n2)c(OC)cc1N(C)CCN(C)C`: the pIC50 with NCI-H1975 is 5.70; in the test with A549, 5.96; in test [1] it was 7.74; with HepG2, 5.69; in test [2] it was 5.90. Besides, the Ratio IC50 in the test listed under Homo sapiens was 69.7.

As to `C=CC(=O)Nc1cc(Nc2nccc(-c3cn(C)c4ccccc34)n2)c(OC)cc1N(C)CCN(C)C` [OSIMERTINIB], the pIC50 is […] in the test with NCI-H1975 and 6.21 in the test on A549.

On to `CC/C=C\C(=O)Nc1cc(Nc2nc(C)cc(-c3cn(C)c4ccc(F)cc34)n2)c(OC)cc1N(C)CCN(C)C`, for which the pIC50 with NCI-H1975 was 4.98; with A549 it was 5.04; in test [1], 6.00; in the test on HepG2, 4.96; in test [2] it was < 5.70.

For the compound `CC/C=C\C(=O)Nc1cc(Nc2ncc(C#N)c(-c3cn(C)c4ccccc34)n2)c(OC)cc1N(C)CCN(C)C`, the negative logarithm of the IC50 (pIC50) is 5.94 in the test on NCI-H1975; 6.79 in the test with A549; 7.80 in test [1]; 5.87 with HepG2; 6.41 in test [2]. The Ratio IC50 in the test filed under Homo sapiens worked out at 24.2.

As to `COc1cc(N(C)CCN(C)C)c(NC(=O)/C=C\C(C)C)cc1Nc1nccc(-c2cn(C)c3ccccc23)n1`, the pIC50 was 5.74 with NCI-H1975; 6.21 in the test with A549; 6.40 in test [1]; 5.36 in the test on HepG2; < 5.70 in test [2].

As for `CCC/C=C\C(=O)Nc1cc(Nc2nccc(-c3cn(C)c4ccc(F)cc34)n2)c(OC)cc1N(C)CCN(C)C`, the negative-log IC50 (pIC50) with NCI-H1975 is 5.56; in the test on A549 it was 5.99; in test [1], 8.12; in the test with HepG2 it was 5.47; in test [2], 7.92. The Ratio IC50 in the test listed under Homo sapiens was 1.6.

Take `C=CC(=O)Nc1cc(Nc2nccc(-c3cn(C)c4ccc(F)cc34)n2)c(OC)cc1N(C)CCN(C)C`: the pIC50 was 6.60 with NCI-H1975; 6.48 with A549; 10.15 in test [1]; 6.37 in the test with HepG2; 8.06 in test [2]. The Ratio IC50 in the test listed under Homo sapiens worked out at 124.

Take `CC/C=C\C(=O)Nc1cc(Nc2nccc(-c3cn(C)c4ccc(F)cc34)n2)c(OC)cc1N(C)CCN(C)C`: the pIC50 is 5.59 in the test on NCI-H1975; 5.44 with A549; 6.41 in test [1]; 5.28 in the test with HepG2; 6.16 in test [2]. In addition, the Ratio IC50 in the test filed under Homo sapiens is 1.8.

Turning to `CCC/C=C\C(=O)Nc1cc(Nc2ncc(C#N)c(-c3cn(C)c4ccccc34)n2)c(OC)cc1N(C)CCN(C)C`, the pIC50 with NCI-H1975 is 6.08; in the test with A549 it was 6.78; in test [1], 7.43; with HepG2 it was 5.77; in test [2], 6.42. Moreover, in the test filed under Homo sapiens, the Ratio IC50 came out at 10.2.

As to `C=CC(=O)Nc1cc(Nc2ncc(C#N)c(-c3cn(C)c4ccc(F)cc34)n2)c(OC)cc1N(C)CCN(C)C`, the pIC50 in the test on NCI-H1975 is 4.94; in the test with A549 it was 5.01; in test [1], < 5.70; in the test on HepG2 it was 4.76; in test [2], < 5.70.

In the case of `COc1cc(N(C)CCN(C)C)c(NC(=O)/C=C\C(C)C)cc1Nc1nc(C)cc(-c2cn(C)c3ccc(F)cc23)n1`, the pIC50 is 5.07 in the test with NCI-H1975; 5.04 in the test on A549; 6.05 in test [1]; 4.85 in the test on HepG2; < 5.70 in test [2].

Take `COc1cc(N(C)CCN(C)C)c(NC(=O)C=C(C)C)cc1Nc1nccc(-c2cn(C)c3ccccc23)n1`: the pIC50 with NCI-H1975 was 5.25; in the test with A549 it was 5.39; in test [1] it was 6.68; in the test with HepG2, 5.25; in test [2] it was 5.89. In addition, in the test listed under Homo sapiens, the Ratio IC50 came out at 6.1.

As for `CC/C=C\C(=O)Nc1cc(Nc2ncc(C#N)c(-c3cn(C)c4ccc(F)cc34)n2)c(OC)cc1N(C)CCN(C)C`, the negative-log IC50 (pIC50) with NCI-H1975 was 4.99; in the test on A549 it was 5.33; in test [1], < 5.70; in the test with HepG2, 5.23; in test [2] it was < 5.70.

In the case of `C/C=C\C(=O)Nc1cc(Nc2nccc(-c3cn(C)c4ccccc34)n2)c(OC)cc1N(C)CCN(C)C`, the pIC50 with NCI-H1975 is 5.34; in the test on A549, 6.18; in test [1], 7.28; with HepG2, 5.16; in test [2], 6.40. Moreover, the Ratio IC50 in the test listed under Homo sapiens stood at 7.6.

On to `C=CC(=O)Nc1cc(Nc2ncc(C#N)c(-c3cn(C)c4ccccc34)n2)c(OC)cc1N(C)CCN(C)C`, for which the pIC50 is 5.93 in the test on NCI-H1975; 6.51 with A549; 7.60 in test [1]; 6.11 in the test with HepG2; 6.51 in test [2]. Also, the Ratio IC50 in the test listed under Homo sapiens was 12.4.

Consider `CC/C=C\C(=O)Nc1cc(Nc2nccc(-c3cn(C)c4ccccc34)n2)c(OC)cc1N(C)CCN(C)C`, for which the pIC50 in the test on NCI-H1975 was 5.41; in the test on A549, 5.81; in test [1], 6.75; with HepG2, 5.18; in test [2] it was 5.89. Moreover, the Ratio IC50 in the test listed under Homo sapiens came to 7.2.

Regarding `C=CC(=O)Nc1cc(Nc2nc(C)cc(-c3cn(C)c4ccc(F)cc34)n2)c(OC)cc1N(C)CCN(C)C`, the pIC50 in the test with NCI-H1975 is 5.42; with A549, 5.83; in test [1], 6.23; in the test with HepG2 it was 5.37; in test [2], 5.96. Further, the Ratio IC50 in the test listed under Homo sapiens was found to be 1.9.

As to `C=C(F)C(=O)Nc1cc(Nc2nccc(-c3cn(C)c4ccccc34)n2)c(OC)cc1N(C)CCN(C)C`, the negative-log IC50 (pIC50) with NCI-H1975 was 5.37; in the test with A549 it was 5.61; in test [1], 8.22; with HepG2 it was 5.42; in test [2], 7.19. The Ratio IC50 in the test listed under Homo sapiens was 10.8.

For `CCC/C=C\C(=O)Nc1cc(Nc2nc(C)cc(-c3cn(C)c4ccc(F)cc34)n2)c(OC)cc1N(C)CCN(C)C`, the pIC50 in the test on NCI-H1975 was 4.91; with A549 it was 4.88; in test [1], 6.03; in the test with HepG2, 4.92; in test [2], < 5.70.

Consider `COc1cc(N(C)CCN(C)C)c(NC(=O)/C=C\C(C)C)cc1Nc1nc(C)cc(-c2cn(C)c3ccccc23)n1`, for which the pIC50 in the test on NCI-H1975 is 5.91; in the test on A549, 5.97; in test [1], 7.42; in the test with HepG2, 5.45; in test [2] it was < 5.70.

Regarding `COc1cc(N(C)CCN(C)C)c(NC(=O)C(Cl)=C(Cl)Cl)cc1Nc1nccc(-c2cn(C)c3ccccc23)n1`, the pIC50 in the test on NCI-H1975 is < 4.30; with A549, < 4.30; in test [1], < 5.70; in the test on HepG2, < 4.30; in test [2] it was < 5.70.

For the compound `COc1cc(N(C)CCN(C)C)c(NC(=O)/C=C\C(C)C)cc1Nc1nccc(-c2cn(C)c3ccc(F)cc23)n1`, the pIC50 with NCI-H1975 is 5.13; in the test on A549 it was 5.21; in test [1], < 5.70; in the test with HepG2, 5.41; in test [2], 6.01.
